In test [1] the target is T1, Dopamine beta-hydroxylase (Bos taurus, UniProt P15101).
T1 sequence (P15101 whole entry): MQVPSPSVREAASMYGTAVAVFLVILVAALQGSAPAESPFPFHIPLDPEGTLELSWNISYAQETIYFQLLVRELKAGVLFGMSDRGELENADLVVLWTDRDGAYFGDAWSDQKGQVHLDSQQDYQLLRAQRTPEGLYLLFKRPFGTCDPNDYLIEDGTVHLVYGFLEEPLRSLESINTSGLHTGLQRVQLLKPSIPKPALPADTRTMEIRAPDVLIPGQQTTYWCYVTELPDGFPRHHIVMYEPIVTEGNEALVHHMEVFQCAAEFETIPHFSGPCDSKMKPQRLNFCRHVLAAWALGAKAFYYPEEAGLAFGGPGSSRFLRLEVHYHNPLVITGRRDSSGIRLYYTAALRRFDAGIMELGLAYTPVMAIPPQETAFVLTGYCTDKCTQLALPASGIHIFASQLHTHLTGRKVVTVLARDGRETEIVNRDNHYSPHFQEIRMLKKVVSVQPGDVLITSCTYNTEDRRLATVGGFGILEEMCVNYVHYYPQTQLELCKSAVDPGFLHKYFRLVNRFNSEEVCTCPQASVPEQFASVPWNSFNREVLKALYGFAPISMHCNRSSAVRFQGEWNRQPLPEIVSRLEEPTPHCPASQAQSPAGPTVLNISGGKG
Briefly: Compound was evaluated for the ability to bind to dopamine beta-hydroxylase of bovine. The method in brief: (§1)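 Purified bovine DβH (20-40 μg) was preincubated at 25 °C with varied inhibitor in 100 mM Mes/100 mM NaOAc, pH 5.0, with 0-3% DMF, 0.5 mg/mL catalase and 12 mM ascorbate. Timed aliquots went into assay mix at 37 °C, pH 5.5, with 30 mM tyramine and 12 mM ascorbate, and O2 uptake was read. Apparent kinact came from ln(activity) versus time; 1/kinact versus 1/[I] replots gave kinact and Ki.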

Test [2] is described as follows: Ratio of inactivation constant (Kinact) and inhibitory constant (Ki). The method in brief:
as §1

The target in test [3] is T2, Dopamine beta-hydroxylase (Bos taurus) (UniProt P15101).
T2 sequence (whole entry): T1 sequence (P15101 whole entry)
Briefly: Inactivation constant of compound was determined by using bovine dopamine beta-hydroxylase. The method in brief:
as §1

Test [4] addresses T2, Dopamine beta-hydroxylase (Bos taurus). Briefly: (§2) Partition ratio was determined by quantitating amount of compound consumed after complete inactivation of a known amount of dopamine beta-hydroxylase. The method in brief: (§3)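 Bovine DβH (15-20 μg) was fully inactivated at 25 °C with inhibitor in 125 mM Mes/125 mM NaOAc, pH 5.5, with 0.5 mg/mL catalase and 12 mM ascorbate. Inhibitor consumed was quantified by C18 HPLC (water-acetonitrile) with UV detection at each inhibitor's maximum. Controls without enzyme were run. Partition ratio is turnover/inactivation.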

The nature of test [5]: as §2. The method in brief:
as §3

Structures are written as SMILES. A value given as a limit tells only on which side of the number the result lay.

What is called Ki is a dissociation constant, usually derived from enzyme kinetics or from competition with a known ligand. A high value points to lower affinity.

In test [1], `NCC=C1SCCS1` had an inhibitory constant (Ki) of 5 µM. Moreover, the Ratio in test [2] was found to be 30000. In test [3], the K inact was 0.15 min⁻¹.

`C/C=C/c1ccc(O)cc1`: the inhibition constant (Ki) in test [1] is > 20000 µM. Moreover, the Partition ratio in test [4] was found to be 680.

Turning to `C#CC(CN)c1ccc(O)cc1` (stereo not given), the Ratio in test [2] amounted to 3230.

In turn, `C=Cc1ccc(O)cc1` [4-VINYLPHENOL] came in with an inhibition constant (Ki) in test [1] of 700 µM. Moreover, in test [5], the Partition ratio came to 730. Further, in test [3], the K inact was 0.025 min⁻¹.

Take `C=C(CN)c1ccc(O)cc1`: the Ratio in test [2] turned out to be 1560.

Regarding `Oc1cccc2ccoc12`, the Ki in test [1] was found to be 3200 µM. Moreover, the Partition ratio in test [5] is 35. In test [3], this compound registered a K inact of 0.25 min⁻¹.

For `Oc1ccc2ccoc2c1`, the Ki in test [1] was 40 µM. Besides, the Ratio in test [2] came out at 5750. For the same compound, the Partition ratio in test [5] is 27. In addition, the K inact in test [3] was 0.23 min⁻¹.

For the compound `Oc1ccc2occc2c1`, in test [1], the Ki came out at 1900 µM. The Partition ratio in test [5] was found to be 8. In test [3], the K inact was 0.23 min⁻¹.

(Values after ChEMBL document CHEMBL1124436, “Benzofurans as mechanism-based inhibitors of dopamine beta-hydroxylase” (J Med Chem, 1989).)
